Measured values from ChEMBL document CHEMBL1143122, “Novel analogs of D-e-MAPP and B13. Part 1: synthesis and evaluation as potential anticancer agents” (Bioorg Med Chem, 2008).

What was measured:
U-251 = assay: Antiproliferative activity against human U251 cells after 48 hrs; format: functional; conditions: U-251, 48 h
Method in brief: (§1)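 NCI 60-cell-line screen. Lines grown in RPMI 1640 with 5% fetal bovine serum and 2 mM L-glutamine, plated at 5,000–40,000 cells/well according to doubling time, left 24 h at 37 °C in 5% CO2. Drug stocks in DMSO at 400-fold the top final concentration. Five 10-fold dilutions, 10−4 to 10−8 M, incubated 48 h. Growth read spectrophotometrically as net protein; GI50 taken as 50% reduction.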

LOX IMVI = assay: Antiproliferative activity against human LOXIMVI cells after 48 hrs; format: functional
Method in brief: (§2)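 NCI 60-cell screen. Cells were grown in RPMI 1640 with 5% FBS and 2 mM L-glutamine, then plated at 5,000–40,000 cells/well according to doubling time and preincubated for 24 h at 37 °C in 5% CO2. Compounds were dissolved in DMSO at 400× the top final concentration and tested at five 10-fold dilutions from 10−4 to 10−8 M for 48 h. Growth was read spectrophotometrically; GI50 is 50% net protein reduction.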

M14 = assay: Antiproliferative activity against human M14 cells after 48 hrs; format: functional; conditions: M14, 48 h; method in brief: as §2
IGROV-1 = assay: Antiproliferative activity against human IGROV1 cells after 48 hrs; format: functional; conditions: IGROV-1, 48 h; method in brief: as §2
OVCAR-3 = assay: Antiproliferative activity against human OVCAR-3 cells after 48 hrs; format: functional; conditions: OVCAR-3, 48 h; method in brief: as §2
OVCAR-4 = assay: Antiproliferative activity against human OVCAR4 cells after 48 hrs; format: functional; conditions: OVCAR-4, 48 h; method in brief: as §2
OVCAR-5 = assay: Antiproliferative activity against human OVCAR5 cells after 48 hrs; format: functional; conditions: OVCAR-5, 48 h; method in brief: as §2
OVCAR-8 = assay: Antiproliferative activity against human OVCAR8 cells after 48 hrs; format: functional; conditions: OVCAR-8, 48 h; method in brief: as §2
SK-OV-3 = assay: Antiproliferative activity against human SKOV3 cells after 48 hrs; format: functional; conditions: SK-OV-3, 48 h; method in brief: as §2
ACHN = assay: Antiproliferative activity against human ACHN cells after 48 hrs; format: functional; method in brief: as §2
RXF 393 = assay: Antiproliferative activity against human RXF393 cells after 48 hrs; format: functional; conditions: RXF 393, 48 h; method in brief: as §2
SN12C = assay: Antiproliferative activity against human SN12C cells after 48 hrs; format: functional; method in brief: as §2
UO-31 = assay: Antiproliferative activity against human UO31 cells after 48 hrs; format: functional; conditions: UO-31, 48 h; method in brief: as §1
PC-3 = assay: Antiproliferative activity against human PC3 cells after 48 hrs; format: functional; conditions: PC-3, 48 h; method in brief: as §2
[1] = Antiproliferative activity against human NCI-ADR-RES cells after 48 hrs; format: functional; method in brief: as §2
MDA-MB-435 = assay: Antiproliferative activity against human MDA-MB-435 cells after 48 hrs; format: functional; method in brief: as §2
NCI-H226 = assay: Antiproliferative activity against human NCI-H226 cells after 48 hrs; format: functional; conditions: NCI-H226, 48 h; method in brief: as §2
NCI-H23 = assay: Antiproliferative activity against human NCI-H23 cells after 48 hrs; format: functional; conditions: NCI-H23, 48 h; method in brief: as §2
NCI-H460 = assay: Antiproliferative activity against human NCI-H460 cells after 48 hrs; format: functional; conditions: NCI-H460, 48 h; method in brief: as §2
COLO 205 = assay: Antiproliferative activity against human COLO205 cells after 48 hrs; format: functional; conditions: COLO 205, 48 h; method in brief: as §2
HCC 2998 = assay: Antiproliferative activity against human HCC2998 cells after 48 hrs; format: functional; conditions: HCC 2998, 48 h; method in brief: as §2
HCT-116 = assay: Antiproliferative activity against human HCT116 cells after 48 hrs; format: functional; conditions: HCT-116, 48 h; method in brief: as §2
HCT-15 = assay: Antiproliferative activity against human HCT15 cells after 48 hrs; format: functional; conditions: Homo sapiens, HCT-15, 48 h; method in brief: as §2
SF-268 = assay: Antiproliferative activity against human SF268 cells after 48 hrs; format: functional; conditions: SF-268, 48 h; method in brief: as §2
SF-539 = assay: Antiproliferative activity against human SF539 cells after 48 hrs; format: functional; conditions: SF-539, 48 h; method in brief: as §2
SNB-19 = assay: Antiproliferative activity against human SNB19 cells after 48 hrs; format: functional; conditions: SNB-19, 48 h; method in brief: as §2
MCF7 = assay: Antiproliferative activity against human MCF7 cells after 48 hrs; format: functional, cell-based; conditions: MCF7, 48 h
CCRF-CEM = assay: Antiproliferative activity against human CCRF-CEM cells after 48 hrs; format: functional; method in brief: as §2
[2] = Antiproliferative activity against human HL60(TB) cells after 48 hrs; format: functional, HL-60(TB); conditions: HL-60, 48 h
Method in brief: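 NCI 60-line panel screen: cells grown in RPMI 1640 with 5% fetal bovine serum and 2 mM L-glutamine, plated at 5,000–40,000 cells/well by doubling time, and preincubated 24 h at 37 °C in 5% CO2. Drugs were solubilised in DMSO at 400-fold the final maximum and tested at five 10-fold dilutions from 10−4 to 10−8 M for 48 h. Net protein was read spectrophotometrically, and the concentration giving 50% reduction was reported as log10 GI50.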

A549 = assay: Antiproliferative activity against human A549 cells after 48 hrs; format: functional; conditions: A549, 48 h; method in brief: as §2
[3] = read-out: Log LC50 (the source's name) (converted)

## C[C@@H](NC(=O)CCCCCCCCCCCCCCC[n+]1ccccc1)[C@@H](O)c1ccccc1.[Br-]
U-251
  GI50: 1.41 µM
U-251; [3]
  CC50: 5.25 µM
U-251; read-out: Log TGI (converted)
  TGI: 2.75 µM
LOX IMVI
  GI50: 3.55 µM
  LC50: 51.3 µM
LOX IMVI; read-out: Log TGI (converted)
  TGI: 13.5 µM
M14
  GI50: 3.39 µM
  LC50: 8.32 µM
M14; read-out: Log TGI (converted)
  TGI: 3.89 µM
IGROV-1
  GI50: 1.62 µM
IGROV-1; read-out: Log TGI (converted)
  TGI: 3.31 µM
OVCAR-3
  GI50: 1.1 µM
OVCAR-3; read-out: Log TGI (converted)
  TGI: 2.4 µM
OVCAR-4
  GI50: 1.7 µM
  LC50: > 100 µM
OVCAR-4; read-out: Log TGI (converted)
  TGI: 5.37 µM
OVCAR-5
  GI50: 5.25 µM
OVCAR-5; [3]
  CC50: 50.1 µM
OVCAR-5; read-out: Log TGI (converted)
  TGI: 18.2 µM
OVCAR-8
  GI50: 2.75 µM
OVCAR-8; [3]
  CC50: > 100 µM
OVCAR-8; read-out: Log TGI (converted)
  TGI: 13.5 µM
SK-OV-3
  GI50: 3.09 µM
SK-OV-3; [3]
  CC50: 60.3 µM
SK-OV-3; read-out: Log TGI (converted)
  TGI: 13.5 µM
ACHN
  GI50: 17 µM
ACHN; [3]
  CC50: 64.6 µM
ACHN; read-out: Log TGI (converted)
  TGI: 33.1 µM
RXF 393
  GI50: 4.57 µM
RXF 393; [3]
  CC50: 97.7 µM
RXF 393; read-out: Log TGI (converted)
  TGI: 24 µM
SN12C
  GI50: 1.74 µM
  LC50 (50% net cell kill): 7.76 µM
SN12C; read-out: Log TGI (converted)
  TGI: 3.63 µM
UO-31
  GI50: 19.1 µM
  LC50: 93.3 µM
UO-31; read-out: Log TGI (converted)
  TGI: 41.7 µM
PC-3
  GI50: 1.38 µM
  LC50: 15.1 µM
PC-3; read-out: Log TGI (converted)
  TGI: 3.98 µM
[1]
  GI50: 19.5 µM
  LC50: 85.1 µM
[1]; read-out: Log TGI (converted)
  TGI: 40.7 µM
MDA-MB-435
  GI50: 1.58 µM
MDA-MB-435; Homo sapiens, MDA-MB-435, 48 h
  GI50: 1.78 µM
  LC50: 5.5 µM
MDA-MB-435; Homo sapiens, MDA-MB-435, 48 h, read-out: Log TGI (converted)
  TGI: 2.95 µM
NCI-H226
  GI50: 4.17 µM
NCI-H226; [3]
  CC50: > 100 µM
NCI-H226; read-out: Log TGI (converted)
  TGI: 22.9 µM
NCI-H23
  GI50: 2.95 µM
NCI-H23; [3]
  CC50: 56.2 µM
NCI-H23; read-out: Log TGI (converted)
  TGI: 11.7 µM
NCI-H460
  GI50: 2.95 µM
NCI-H460; [3]
  CC50: > 100 µM
NCI-H460; read-out: Log TGI (converted)
  TGI: 11.5 µM
COLO 205
  GI50: 1.38 µM
COLO 205; read-out: Log TGI (converted)
  TGI: 3.02 µM
HCC 2998
  GI50: 1.51 µM
HCC 2998; [3]
  CC50: 6.03 µM
HCC 2998; read-out: Log TGI (converted)
  TGI: 3.02 µM
HCT-116
  GI50: 3.39 µM
  LC50: 58.9 µM
HCT-116; read-out: Log TGI (converted)
  TGI: 13.2 µM
HCT-15
  GI50: 17.8 µM
  LC50: 58.9 µM
HCT-15; read-out: Log TGI (converted)
  TGI: 32.4 µM
SF-268
  GI50: 1.66 µM
  LC50: 6.03 µM
SF-268; read-out: Log TGI (converted)
  TGI: 3.16 µM
SF-539
  GI50: 2.04 µM
  LC50: > 100 µM
SF-539; read-out: Log TGI (converted)
  TGI: 5.5 µM
SNB-19
  GI50: 1.58 µM
SNB-19; read-out: Log TGI (converted)
  TGI: 3.09 µM
MCF7
  GI50: 1.58 µM
  LC50: 8.51 µM
MCF7; read-out: Log TGI (converted)
  TGI: 3.72 µM
CCRF-CEM
  GI50: < 0.01 µM
[2]
  GI50: 1.12 µM
  LC50: > 100 µM
[2]; read-out: Log TGI (converted)
  TGI: 3.72 µM
A549
  GI50: 4.37 µM
A549; [3]
  CC50: > 100 µM
A549; read-out: Log TGI (converted)
  TGI: 43.7 µM
